Sampled rows, rich in hits. Any-hit rate of the full collection: about 2.5%.
PMI act: activators of human PMI, primary screen, biochemical, fluorescence intensity, near-Km mannose 6-phosphate | Mannose-6-phosphate isomerase (Homo sapiens), P34949 | purified human PMI, coupled resazurin fluorescence, 20 min; hits give high values; 1 = vehicle control, 0 substrate-free wells | activation factor at 20 µM | hit rate 0.005% among 190,000 | AID 1214, 2008;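 active = activation factor of 2 or more at 20 µM, relative to plate controls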
FLuc stim CS: FLuc activators, initial screening, artefact control for FLuc-dependent activation tests, biochemical, ATPlite luminescence | AID 1027, 2008 | Luciferin 4-monooxygenase (Photinus pyralis), P08659 | ATPlite luciferase biochemical, 10 min; 0 = ATP-free wells, 1 = DMSO control | 200,000 tested, under 10 active | activation factor at 10 µM;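 active = luciferase activation factor, scaled between plate controls, of at least 2 with compound at 10 µM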
Target sequence (P08659 whole entry, looked up): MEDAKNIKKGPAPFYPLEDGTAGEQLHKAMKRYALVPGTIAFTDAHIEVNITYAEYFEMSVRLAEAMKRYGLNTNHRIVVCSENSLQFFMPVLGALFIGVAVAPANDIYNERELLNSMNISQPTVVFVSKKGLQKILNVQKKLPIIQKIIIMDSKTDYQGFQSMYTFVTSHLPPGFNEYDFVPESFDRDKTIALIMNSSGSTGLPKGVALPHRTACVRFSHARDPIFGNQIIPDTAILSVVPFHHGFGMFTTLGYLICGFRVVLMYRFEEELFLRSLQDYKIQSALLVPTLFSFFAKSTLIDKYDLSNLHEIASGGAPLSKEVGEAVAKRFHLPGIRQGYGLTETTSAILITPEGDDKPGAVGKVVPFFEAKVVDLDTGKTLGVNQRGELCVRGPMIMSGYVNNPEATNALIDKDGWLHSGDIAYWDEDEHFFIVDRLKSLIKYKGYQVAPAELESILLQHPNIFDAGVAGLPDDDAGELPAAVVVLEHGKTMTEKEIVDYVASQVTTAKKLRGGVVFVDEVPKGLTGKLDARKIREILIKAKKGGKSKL
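Material: Luciferase/luciferin reagent mix; Doses: test compounds dosed from 2 mM stocks in 100% DMSO; Schedule: 10 min incubation after luciferase reagent addition, room temperature; Measured by: luminescence from luciferase reaction; Read-out: luminescence gain marking luciferase activators.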
FLuc inh counter: firefly luciferase enzyme inhibitors, primary screen, artefact control for luciferase-based inhibitor screens, biochemical, luminescence, ATPLite. Luciferin 4-monooxygenase (Photinus pyralis), P08659. AID 1006, 2008. hit rate 1.5% among 200,000. inhibition, % at 10 µM. 10 min;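 active = inhibition above about 50% when tested at 10 µM, limit read from the data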
Diaphorase inh: diaphorase inhibitors and chemical oxidizers, primary screen, counter-screen for diaphorase-coupled primary assays, biochemical, uHTS, resorufin fluorescence. diaphorase resazurin-to-resorufin fluorescence, NADH, 16 min; bacterial (C. kluyveri) enzyme, not human. inhibition, % at 20 µM. hit rate 0.69% among 190,000. AID 1217, 2008;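 active = primary screen inhibition at 20 µM above a set limit, cut at about 50% in these data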;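 also: plate controls were DMSO with full reaction for no effect and wells lacking NADH for full effect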
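System: Bacterial diaphorase enzyme (C. kluyveri) | Incubation: 16-min room-temperature incubation before reading | Benchmarks: No-NADH positive control and DMSO neutral control | Measured by: Resorufin fluorescence 544/590 nm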
PMI act satM6P: human PMI activators, high substrate, primary screen, biochemical, fluorescence intensity, near-saturating mannose 6-phosphate; activation factor at 20 µM; Mannose-6-phosphate isomerase (Homo sapiens), P34949; coupled PMI enzyme assay, resazurin fluorescence, 20 min; hits give high values; 1 = untreated enzyme, 0 = substrate-free blank; hit rate 0.34% among 190,000;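 active = activation factor of 2 or more at 20 µM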
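Test system – human PMI in coupled enzyme assay · Timing – 20 min incubation at room temperature · Detection – Diaphorase-driven resazurin-to-resorufin fluorescence, excitation 544, emission 590 nm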
Diaphorase act: compounds boosting diaphorase resazurin reduction – biochemical, uHTS, resorufin fluorescence, counter-screen for diaphorase-coupled primary assays, primary screen. Diaphorase/resazurin coupled assay, 16 min; hits give high values; 1 = vehicle wells, 0 = NADH-free wells. activation factor at 20 µM. hit rate 0.005% among 190,000. AID 1229, 2008;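 active = diaphorase activity raised at least twofold by the compound at 20 µM; inactive = activation factor below 2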
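Test system: Clostridium kluyveri diaphorase, purified enzyme; input: enzyme 0.07 U/mL final; buffer or medium: 50 mM HEPES pH 7.4 with 4.542 mM MgCl2, 0.005% Tween 20; also added: 0.114 mM NADH and 0.1 mM resazurin, final amounts; schedule: 16 min enzyme reaction, ambient temperature; technique: fluorescence of resorufin, 544 nm excitation, 590 nm emission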
* hit, by the source's call.

SMILES | PMI act | FLuc stim CS | FLuc inh counter | Diaphorase inh | PMI act satM6P | Diaphorase act
Clc1c(-c2ccccc2)nnn1-c1ccccc1 | 1 | 0.3 | 69* | 10 | 1 | 0.9
CSCSC1=C(C#N)C(c2ccc(Cl)cc2)C(C(C)=O)=C(C)N1 (configuration not stated) | 1.5 | 1.1 | -6 | 10 | 2.1* | 0.9
O=C(CSc1ccc(-c2ccccn2)nn1)c1ccccc1 | 1.1 | 1 | 4 | -1 | 1.2 | 1
CCn1ncc(/C=C2/SC(=S)NC2=O)c1C | 1.1 | 0.9 | 11 | 14 | 1.1 | 0.9
COc1ccc2nc(NC(=O)CCN3C(=S)NC(C)(C)CC3C)sc2c1 (configuration not stated) | 1 | 1 | 0 | 4 | 1 | 1
Cc1ccc(/C=N/NC(=O)c2nn(C)cc2Cl)cc1 | 1 | 0.1 | 86* | 9 | 1 | 0.9
COc1ccccc1/C=N/NC(=O)c1csc(C)c1C | 1 | 0.3 | 71* | 12 | 1 | 0.9
COc1ccccc1NC(=O)/C(=C/c1cccc([N+](=O)[O-])c1)c1ccccc1 | 0.8 | 1.1 | -7 | 0 | 0.9 | 1
COCn1c(COc2ccc3ccccc3c2)nc2ccccc21 | 0.9 | 0.4 | 60* | 24 | 0.9 | 0.8
CC1=C(C(=O)OCc2ccc(C)cc2)C(c2ccc(O)c([N+](=O)[O-])c2)NC(=O)N1 (configuration not stated) | 1.2 | 1 | -4 | -14 | 1.1 | 1.1
Cc1ccc(C(=O)N/N=C2\CCc3ccccc32)c(C)c1 | 1 | 0.4 | 62* | 4 | 1 | 1
O=C(Nc1cccnc1)c1ccc(NS(=O)(=O)c2cccc([N+](=O)[O-])c2)cc1 | 1.2 | 1.1 | -5 | 5 | 1 | 0.9
O=C(Nc1ccc(Cc2ccncc2)cc1)c1ccc(Cl)c([N+](=O)[O-])c1 | 0.8 | 0.2 | 76* | 2 | 0.9 | 1
Cc1ccc(CNC(=O)Cn2c(=O)c3sccc3n(Cc3ccc([N+](=O)[O-])cc3)c2=O)cc1 | 0.8 | 1 | 0 | 0 | 0.9 | 1
CC(C)NC(=O)Cn1cc(C(=O)COc2ccccc2)c2ccccc21 | 1 | 0.9 | 6 | -2 | 1 | 1
N#Cc1sc2nc3c(c(-c4ccco4)c2c1N)CCCC3 | 1 | 1 | -3 | 52* | 0.9 | 0.5
CCOc1cc(C2CC(=O)N3CN(C4CCCCC4)CSC3=C2C#N)ccc1O (configuration not stated) | 0.5 | 1 | -2 | 58* | 0.5 | 0.4
CC(C)c1cc(C(=O)N/N=C/c2cccnc2)cs1 | 1 | 0.4 | 64* | 13 | 1 | 0.9
CCN1CN(Cc2ccco2)CNC1=S | 1.1 | 1 | -3 | 0 | 1.1 | 1
CCOc1ccc(-c2nc(CSCC(=O)NCCN3CCOCC3)c(C)o2)cc1 | 0.9 | 1 | 0 | -4 | 0.9 | 1
O=C(O)c1cccc(N/N=C/c2sc(N3CCOCC3)nc2-c2ccccc2)c1 | 1.6 | 0.4 | 60* | 9 | 2.5* | 0.9
CC1C/C(=N/Nc2nc3ccccc3[nH]2)CC(C)(C)C1 (configuration not stated) | 1.1 | 0.9 | 5 | 7 | 1 | 0.9
CCN(CC)c1ccc(N=Nc2nn(C)c(C)c2[N+](=O)[O-])cc1 | 0.9 | 0.2 | 76* | 22 | 0.9 | 0.8
CC(=O)Nc1cc(OC(C)=O)c2nonc2c1OC(C)=O | 0.2 | 1.1 | -5 | 76* | 0.2 | 0.2
CCn1cnc2cc(NC(=O)c3ccco3)ccc21 | 0.9 | 0.3 | 66* | 11 | 0.8 | 0.9
SMILES | PMI act | FLuc stim CS | FLuc inh counter | Diaphorase inh | PMI act satM6P | Diaphorase act
CCCCc1ccc(NC(=O)c2cnccn2)cc1 | 1.1 | 0.2 | 76* | 8 | 1.1 | 0.9
Cc1ccc(NC(=O)COC(=O)/C=C/c2ccc(Br)o2)cc1S(=O)(=O)N(C)C | 1.5 | 1 | -2 | 22 | 2.2* | 0.8
CCc1sc(C(=O)N2CCc3ccccc32)cc1C | 1.1 | 0.4 | 63* | 1 | 1 | 1
O=C(Nc1nnc(SCC(=O)N2CCCc3ccccc32)s1)c1ccc2ccccc2c1 | 1 | 0.1 | 92* | 24 | 1 | 0.8
Clc1ccc(-c2nc(-c3ccccn3)no2)cc1Cl | 1 | 0.1 | 88* | -12 | 1 | 1.1
Cc1cccc2c(N=Nc3ccc(S(=O)(=O)Nc4ccc(Cl)cc4)cc3[N+](=O)[O-])c(O)[nH]c12 | 0.9 | 1.1 | -6 | 16 | 0.9 | 0.8
Oc1ccc2ccccc2c1/C=N/n1cnnc1 | 0.8 | 1 | -2 | 21 | 0.6 | 0.8
CCC1(C)Cc2sc3c(=O)[nH]c(=S)[nH]c3c2CO1 (configuration not stated) | 1 | 1 | 4 | 84* | 1 | 0.2
CCc1ccc(-n2c(C)cc(/C=N/NC(=O)c3ccncc3)c2C)cc1 | 1.2 | 0.9 | 8 | 84* | 0.9 | 0.2
O=C(COC(=O)c1c2c(nc3ccccc13)CCN(Cc1ccccc1)C2)Nc1c(F)cccc1F | 1.3 | 1 | -2 | 24 | 2* | 0.8
O=C(Nc1ccccc1C(F)(F)F)N1CCN(c2ccccn2)CC1 | 1 | 1 | -4 | 11 | 1 | 0.9
O=C(/C=C/c1ccc(Cl)cc1Cl)Nc1cccc(S(=O)(=O)NC2=NCCC2)c1 | 1.1 | 0 | 96* | 15 | 1 | 0.9
Cc1ccc(C)c(NS(=O)(=O)c2cc(C(N)=O)ccc2C)c1 | 0.6 | 1.1 | -6 | -9 | 1 | 1.1
CCn1c(COc2ccccc2C)nnc1SCC(=O)CC(=O)Nc1ccccc1OC | 0.9 | 1 | -4 | 12 | 1 | 0.9
O=c1[nH]c2ccc(Cl)cc2c(-c2ccccc2)c1N1CCN(c2ccccn2)CC1 | 0.9 | 1.1 | -8 | 28 | 0.9 | 0.7
O=C(/C=C/Nc1ccc(Nc2ccccc2)cc1)c1cccs1 | 0.8 | 0.8 | 17 | 20 | 0.6 | 0.8
Cn1nnnc1SCC(=O)NC1CCCc2ccccc21 (configuration not stated) | 1 | 1 | -4 | 12 | 1 | 0.9
CCOC(=O)c1ccc(N/C(=N\S(=O)(=O)c2ccc(F)cc2F)c2ccccc2)cc1 | 0.9 | 1.1 | -14 | 14 | 0.9 | 0.9
COc1cc(SC)ccc1C(=O)Nc1ncc(C)s1 | 0.9 | 0.1 | 93* | 23 | 0.9 | 0.8
c1ccc(-c2nnc(CSc3ccc4c(c3)OCCO4)o2)cc1 | 0.9 | 1.1 | -6 | 59* | 1 | 0.4

Screening results: PubChem BioAssay, Sanford-Burnham Center for Chemical Genomics
